Tested on: Fibroblast
Experiment: Multiplex assay against human fibroblast
Assay type: toxicity, cell-based
Summary of the method: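 Cells stained live at seeding with Hoechst33342, BioTracker Green Microtubule Cytoskeleton Dye, MitoTracker Red and Annexin V Alexa Fluor 680 were imaged on a CQ1 microscope at 37°C and 5% CO2 after compound addition. Their classification by CellPathfinder machine-learning gating ran from Hoechst high-intensity objects versus normal cells, to healthy, pyknosed or fragmented nuclei among normal cells, to mitotic or apoptotic among pyknosed cells. Tubulin, mitochondrial-mass and membrane-permeability phenotypes are per cents of healthy-nucleus cells.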

[1] = 12 h, 1 µM, compound concentration 1 uM, replicate 1
[2] = 12 h, 1 µM, compound concentration 1 uM, replicate 2
[3] = 12 h, 10 µM, compound concentration 10 uM, replicate 1
[4] = 12 h, 10 µM, compound concentration 10 uM, replicate 2
[5] = 24 h, 1 µM, compound concentration 1 uM, replicate 1
[6] = 24 h, 1 µM, compound concentration 1 uM, replicate 2
[7] = 24 h, 10 µM, compound concentration 10 uM, replicate 1
[8] = 24 h, 10 µM, compound concentration 10 uM, replicate 2
[9] = 48 h, 1 µM, compound concentration 1 uM, replicate 1
[10] = 48 h, 1 µM, compound concentration 1 uM, replicate 2
[11] = 48 h, 10 µM, compound concentration 10 uM, replicate 1
[12] = 48 h, 10 µM, compound concentration 10 uM, replicate 2

In the case of `C=CC(=O)Nc1cccc(C(=O)Nc2ccc(Nc3cc(-c4[nH]c(SC)nc4C)ccn3)cc2)c1`, the “Population Apoptotic (%)” value [1] is reported as 69%, the “Population Fragmented Nuclei (%)” value [1] is reported as 23% and the “Population Healthy Nuclei (%)” value [1] is reported as 43%. For the same molecule, the “Population Hoechst High Intensity Objects (%)” value [1] was 11%, the “Population Membrane Permeable-Phenotype (%)” value [1] was 28% and the “Population Mitochondria Different-Phenotype (%)” value [1] was 8%. The “Population Mitotic Cells (%)” value [1] was 30%, the “Population Normal (%)” value [1] was 88% and the “Population Pyknosed Nuclei (%)” value [1] was 33%. The “Population Tubulin-Different-Phenotype (%)” value [1] was 36%, the “Total Cell Count” value [1] was 131 and the “Population Apoptotic (%)” value [2] was 0%. For the same molecule, the “Population Fragmented Nuclei (%)” value [2] was 2%, the “Population Healthy Nuclei (%)” value [2] was 94% and the “Population Hoechst High Intensity Objects (%)” value [2] was 14%. For the same molecule, the “Population Membrane Permeable-Phenotype (%)” value [2] was 0%, the “Population Mitochondria Different-Phenotype (%)” value [2] was 7% and the “Population Mitotic Cells (%)” value [2] was 100%. For the same molecule, the “Population Normal (%)” value [2] was 85%, the “Population Pyknosed Nuclei (%)” value [2] was 2% and the “Population Tubulin-Different-Phenotype (%)” value [2] was 23%. For the same molecule, the “Total Cell Count” value [2] was 112, the “Population Apoptotic (%)” value [3] was 50% and the “Population Fragmented Nuclei (%)” value [3] was 27%. The “Population Healthy Nuclei (%)” value [3] was 50%, the “Population Hoechst High Intensity Objects (%)” value [3] was 19% and the “Population Membrane Permeable-Phenotype (%)” value [3] was 18%. For the same molecule, the “Population Mitochondria Different-Phenotype (%)” value [3] was 13%, the “Population Mitotic Cells (%)” value [3] was 50% and the “Population Normal (%)” value [3] was 80%. The “Population Pyknosed Nuclei (%)” value [3] was 22%, the “Population Tubulin-Different-Phenotype (%)” value [3] was 29% and the “Total Cell Count” value [3] was 109. The “Population Apoptotic (%)” value [4] was 40%, the “Population Fragmented Nuclei (%)” value [4] was 6% and the “Population Healthy Nuclei (%)” value [4] was 83%. For the same molecule, the “Population Hoechst High Intensity Objects (%)” value [4] was 18%, the “Population Membrane Permeable-Phenotype (%)” value [4] was 7% and the “Population Mitochondria Different-Phenotype (%)” value [4] was 12%. The “Population Mitotic Cells (%)” value [4] was 60%, the “Population Normal (%)” value [4] was 81% and the “Population Pyknosed Nuclei (%)” value [4] was 10%. For the same molecule, the “Population Tubulin-Different-Phenotype (%)” value [4] was 12%, the “Total Cell Count” value [4] was 78 and the “Population Apoptotic (%)” value [5] was 60%. For the same molecule, the “Population Fragmented Nuclei (%)” value [5] was 20%, the “Population Healthy Nuclei (%)” value [5] was 55% and the “Population Hoechst High Intensity Objects (%)” value [5] was 13%. For the same molecule, the “Population Membrane Permeable-Phenotype (%)” value [5] was 29%, the “Population Mitochondria Different-Phenotype (%)” value [5] was 3% and the “Population Mitotic Cells (%)” value [5] was 39%. For the same molecule, the “Population Normal (%)” value [5] was 86%, the “Population Pyknosed Nuclei (%)” value [5] was 24% and the “Population Tubulin-Different-Phenotype (%)” value [5] was 34%. For the same molecule, the “Total Cell Count” value [5] was 134, the “Population Apoptotic (%)” value [6] was 37% and the “Population Fragmented Nuclei (%)” value [6] was 3%. For the same molecule, the “Population Healthy Nuclei (%)” value [6] was 87%, the “Population Hoechst High Intensity Objects (%)” value [6] was 4% and the “Population Membrane Permeable-Phenotype (%)” value [6] was 2%. For the same molecule, the “Population Mitochondria Different-Phenotype (%)” value [6] was 10%, the “Population Mitotic Cells (%)” value [6] was 62% and the “Population Normal (%)” value [6] was 95%. The “Population Pyknosed Nuclei (%)” value [6] was 8%, the “Population Tubulin-Different-Phenotype (%)” value [6] was 25% and the “Total Cell Count” value [6] was 122. The “Population Apoptotic (%)” value [7] was 30%, the “Population Fragmented Nuclei (%)” value [7] was 32% and the “Population Healthy Nuclei (%)” value [7] was 43%. The “Population Hoechst High Intensity Objects (%)” value [7] was 13%, the “Population Membrane Permeable-Phenotype (%)” value [7] was 20% and the “Population Mitochondria Different-Phenotype (%)” value [7] was 4%. For the same molecule, the “Population Mitotic Cells (%)” value [7] was 69%, the “Population Normal (%)” value [7] was 86% and the “Population Pyknosed Nuclei (%)” value [7] was 23%. The “Population Tubulin-Different-Phenotype (%)” value [7] was 30%, the “Total Cell Count” value [7] was 113 and the “Population Apoptotic (%)” value [8] was 40%. For the same molecule, the “Population Fragmented Nuclei (%)” value [8] was 5%, the “Population Healthy Nuclei (%)” value [8] was 85% and the “Population Hoechst High Intensity Objects (%)” value [8] was 11%. For the same molecule, the “Population Membrane Permeable-Phenotype (%)” value [8] was 8%, the “Population Mitochondria Different-Phenotype (%)” value [8] was 14% and the “Population Mitotic Cells (%)” value [8] was 60%. The “Population Normal (%)” value [8] was 88%, the “Population Pyknosed Nuclei (%)” value [8] was 9% and the “Population Tubulin-Different-Phenotype (%)” value [8] was 12%. For the same molecule, the “Total Cell Count” value [8] was 95, the “Population Apoptotic (%)” value [9] was 62% and the “Population Fragmented Nuclei (%)” value [9] was 25%. The “Population Healthy Nuclei (%)” value [9] was 50%, the “Population Hoechst High Intensity Objects (%)” value [9] was 11% and the “Population Membrane Permeable-Phenotype (%)” value [9] was 34%. For the same molecule, the “Population Mitochondria Different-Phenotype (%)” value [9] was 3%, the “Population Mitotic Cells (%)” value [9] was 37% and the “Population Normal (%)” value [9] was 88%. The “Population Pyknosed Nuclei (%)” value [9] was 23%, the “Population Tubulin-Different-Phenotype (%)” value [9] was 25% and the “Total Cell Count” value [9] was 129. For the same molecule, the “Population Apoptotic (%)” value [10] was 100%, the “Population Fragmented Nuclei (%)” value [10] was 36% and the “Population Healthy Nuclei (%)” value [10] was 61%. The “Population Hoechst High Intensity Objects (%)” value [10] was 17%, the “Population Membrane Permeable-Phenotype (%)” value [10] was 28% and the “Population Mitochondria Different-Phenotype (%)” value [10] was 2%. The “Population Mitotic Cells (%)” value [10] was 0%, the “Population Normal (%)” value [10] was 82% and the “Population Pyknosed Nuclei (%)” value [10] was 1%. For the same molecule, the “Population Tubulin-Different-Phenotype (%)” value [10] was 20%, the “Total Cell Count” value [10] was 69 and the “Population Apoptotic (%)” value [11] was 43%. For the same molecule, the “Population Fragmented Nuclei (%)” value [11] was 37%, the “Population Healthy Nuclei (%)” value [11] was 47% and the “Population Hoechst High Intensity Objects (%)” value [11] was 12%. The “Population Membrane Permeable-Phenotype (%)” value [11] was 11%, the “Population Mitochondria Different-Phenotype (%)” value [11] was 0% and the “Population Mitotic Cells (%)” value [11] was 56%. The “Population Normal (%)” value [11] was 87%, the “Population Pyknosed Nuclei (%)” value [11] was 14% and the “Population Tubulin-Different-Phenotype (%)” value [11] was 23%. For the same molecule, the “Total Cell Count” value [11] was 123, the “Population Apoptotic (%)” value [12] was 100% and the “Population Fragmented Nuclei (%)” value [12] was 36%. For the same molecule, the “Population Healthy Nuclei (%)” value [12] was 57%, the “Population Hoechst High Intensity Objects (%)” value [12] was 13% and the “Population Membrane Permeable-Phenotype (%)” value [12] was 20%. For the same molecule, the “Population Mitochondria Different-Phenotype (%)” value [12] was 3%, the “Population Mitotic Cells (%)” value [12] was 0% and the “Population Normal (%)” value [12] was 86%. For the same molecule, the “Population Pyknosed Nuclei (%)” value [12] was 5%, the “Population Tubulin-Different-Phenotype (%)” value [12] was 27% and the “Total Cell Count” value [12] was 118.

From ChEMBL document CHEMBL4689842, “EUbOPEN Chemogenomics Library wave 1” (2021)
